Results of several laboratories.
Compare with care: the assays were run in different laboratories.
Target: Homeodomain-interacting protein kinase 2 (HIPK2, Homo sapiens, UniProt Q9H2X6)

SMILES | effect on | action | technique | concentration | quantity | value
Cc1ccc(Nc2nccc(N(C)c3ccc4c(C)n(C)nc4c3)n2)cc1S(N)(=O)=O | enzyme activity | inhibitor |  | 0.3 µM | inhibition | 7%
Cc1c(NC(=O)c2cc(C(N)=O)nc3cc(F)ccc23)c(C(F)(F)F)nn1Cc1ccc(C#N)cc1 | cell-free assay |  | competition with immobilised ligand | 1 µM | remaining binding | 83%
Cc1ccc(NC(=O)c2ccc(CN3CCN(C)CC3)cc2)cc1Nc1nc(-c2cccnc2)cs1 | cell-free assay |  |  | 0.5 µM | remaining signal | 90.8%
COc1cc(-c2cc(-c3ccc(N4CCNCC4)cc3)cnc2C)cc(OC)c1OC | enzyme activity | inhibitor |  | 1 µM | inhibition | 2%
N#CCCc1ccc2c(c1)-c1[nH]c3ccc([N+](=O)[O-])cc3c1CC(=O)N2 | cell-free assay |  |  | 0.5 µM | remaining signal | 106%
O=C(O)c1ccc2c(c1)nc(NCc1ccccc1)c1ncncc12 | enzyme activity | inhibitor | radiometric | 1 µM | remaining activity | 39%
COc1cccc(CNC(=O)c2nc3scc(COCc4ccc(C(=O)O)cc4)c3c(=O)[nH]2)c1 | cell-free assay |  | competition with immobilised ligand | 1 µM | remaining binding | 72.9%
COc1cccc(Nc2nc3cc(C(=O)O)ccc3c3cnccc23)c1 | enzyme activity | inhibitor | radiometric | 1 µM | remaining activity | 2%
CNC(=O)Nc1ccc2c(c1)[C@@]1(CC2)OC(=O)N(CC(=O)N(Cc2ccc(F)cc2)[C@@H](C)C(F)(F)F)C1=O | cell-free assay |  | competition with immobilised ligand | 1 µM | remaining binding | 78%
CCOc1cc(-c2nncn2C)ccc1Nc1ncc2cc(C)nc(NCC(C)(C)C)c2n1 | enzyme activity | inhibitor | FRET | 1 µM | inhibition | < 15%
COc1cccc(CCNc2nc3cc(C(=O)O)ccc3c3cnccc23)c1 | enzyme activity | inhibitor | radiometric | 1 µM | remaining activity | 10%
Clc1ccc(Nc2nnc(Cc3ccncc3)c3ccccc23)cc1 | cell-free assay |  |  | 0.5 µM | remaining signal | 101%
O=C(O)c1ccc2c(c1)nc(NCCc1cccc(F)c1)c1ccncc12 | enzyme activity | inhibitor | radiometric | 1 µM | remaining activity | 4%
CCCCN(CCCC)C(=O)CN1C[C@H](c2cc(OC)c3c(c2)OCO3)[C@@H](C(=O)O)[C@@H]1CC(C)(C)CCC | cell-free assay |  | competition with immobilised ligand | 1 µM | remaining binding | 82.3%
O=C(O)c1ccc2c(c1)nc(Nc1ccc3ccccc3c1)c1ccncc12 | enzyme activity | inhibitor | radiometric | 1 µM | remaining activity | 4%
CNC(=O)Nc1ccc2c(c1)CC[C@@]21OC(=O)N(CC(=O)N(Cc2ccc(F)cc2)[C@@H](C)C(F)(F)F)C1=O | cell-free assay |  | competition with immobilised ligand | 1 µM | remaining binding | 95%
O=C(O)c1ccc2c(c1)nc(Nc1cccc(F)c1)c1ccncc12 | enzyme activity | inhibitor | radiometric | 1 µM | remaining activity | -1%
COc1cc(/C=C/C(=O)CC(=O)/C=C/c2ccc(O)c(OC)c2)ccc1O | enzyme activity | inhibitor |  | 1 µM | activity vs control | 54%
Nc1ncnc2occ(-c3ccc(NC(=O)Nc4cc(C(F)(F)F)ccc4F)cc3)c12 | cell-free assay | inhibitor |  | 20 µM | remaining signal | 0.05%
O=C(Nc1ccc(Oc2ccc(F)cc2)cc1)N1CCc2ncccc2[C@H]1c1ccc(F)cc1 | cell-free assay |  | competition with immobilised ligand | 1 µM | remaining binding | 79%
COc1cc2ncnc(Nc3ccc(Oc4ccccc4)cc3C)c2cc1OC | enzyme activity | inhibitor |  | 1 µM | inhibition | 3%
CCN(CC)CCNC(=O)c1c(C)[nH]c(/C=C2\C(=O)Nc3ccc(F)cc32)c1C | enzyme activity | inhibitor |  | 10 µM | inhibition | 89%
COc1cc2nccc(Oc3ccc(NC(=O)c4c5n(n(-c6ccc(F)cc6)c4=O)CCCC5)cc3)c2cc1OC | enzyme activity | inhibitor |  | 0.1 µM | inhibition | 10%
Cc1nc(N2CC[C@@H](O)C2)ncc1-c1cc(C(F)(F)F)cc2[nH]ncc12 | binding |  | competition with immobilised ligand | 1 µM | remaining binding | 74%
O=C(O)c1ccc2c(c1)nc(NCCc1cccc(Cl)c1)c1ccncc12 | enzyme activity | inhibitor | radiometric | 1 µM | remaining activity | 20%
COc1cc(-c2cn(C3CCc4c(F)cccc4N(CC(F)(F)F)C3=O)nn2)ccc1-n1cnc(C)c1 (stereo not drawn) | cell-free assay |  | competition with immobilised ligand | 1 µM | remaining binding | 100%
N#Cc1cccc(Nc2nc3cc(C(=O)O)ccc3c3cncnc23)c1 | enzyme activity | inhibitor | radiometric | 1 µM | remaining activity | 3%
